In ChEMBL document CHEMBL4715836, “Synthesis and characterization of quinoline-carbaldehyde derivatives as novel inhibitors for leishmanial methionine aminopeptidase 1” (Eur J Med Chem, 2020):
Active and inactive are the calls of the source. The rule behind the calls is not given here.

Assays:
[1] = Inhibition of Leishmania donovani MetAP1 expressed in Escherichia coli BL21 (DE3) using L-methionine-4-methyl-coumary1-7-amide as substrate preincubated for 30 mins followed by substrate addition and measured at 1 min interval for 30 mins by spectrofluorometric method
Method in brief: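 His-tagged LdMetAP1 from pET28a, purified by Ni-NTA and gel filtration. Enzyme preincubated 30 min in metal-supplemented assay buffer with compound. L-Met-AMC added at 125 µM and fluorescence recorded. Percent inhibition taken as the net fluorescence decrease against control reactions; IC50 from a range of compound concentrations.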

Leishmania donovani [2] = assay: Competitive inhibition of Leishmania donovani MetAP1 expressed in Escherichia coli BL21 (DE3) at 1 to 10 uM using varying levels of L-methionine-4-methyl-coumary1-7-amide as substrate preincubated for 30 mins followed by substrate addition and measured for 30 mins by Lineweaver-burk plot analysis; conditions: dose 1-10 µM, time 60.0 min
[3] = Cytotoxicity against mouse embryonic fibroblasts measured after 48 hrs by MTT assay; conditions: Fibroblast
Method in brief: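 Mouse embryonic fibroblasts exposed to compounds at 0, 50, 100 and 200 µM for 48 h. MTT solution (5 mg/ml) then added for 4 h at 37°C. Formazan dissolved in DMSO and absorbance read at 570 nm.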

[4] = Binding affinity to Leishmania donovani MetAP1 expressed in Escherichia coli BL21 (DE3) by surface plasmon resonance analysis
Method in brief: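 Recombinant LdMetAP1 amine-coupled to a CM-5 dextran chip. Running and injection buffer was 1X PBS pH 7.4 with 0.05% P-20. Compounds in 2% DMSO injected over the chip at a range of concentrations to record response units. After solvent correction, kinetics fitted to a 1:1 Langmuir binding model.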

Leishmania donovani [5] = assay: Binding affinity to Leishmania donovani MetAP1 expressed in Escherichia coli BL21 (DE3) assessed as intrinsic fluorescence quenching of tryptophan residues measured after 30 mins by fluorescence spectroscopic method
Method in brief: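 LdMetAP1 at 1 µM final in 20 mM Tris-HCl pH 7.5, 50 mM NaCl, incubated with compounds for 30 min at 25°C. Tryptophan fluorescence read at excitation ~295 nm, emission ~300-400 nm. F0/F1 plotted against compound concentration. KSV from linear regression; binding parameters from modified Stern-Volmer plots.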

Leishmania donovani [6] = assay: Uncompetitive inhibition of Leishmania donovani MetAP1 expressed in Escherichia coli BL21 (DE3) at 1 to 10 uM using varying levels of L-methionine-4-methyl-coumary1-7-amide as substrate preincubated for 30 mins followed by substrate addition and measured for 30 mins by Lineweaver-burk plot analysis; conditions: dose 1-10 µM, time 60.0 min

Row | Structure (SMILES) | IC50 [1] [µM] | also measured
1 | COc1cccc(N2C(=O)CSC2c2ccc3cccc(O)c3n2)c1 (stereo unspecified) | 39.7 | 
2 | Cc1cccc(N2C(=O)CSC2c2ccc3cccc(O)c3n2)c1 (stereo unspecified) | 27.9 | 
3 | N#Cc1cccc(N2C(=O)CSC2c2ccc3cccc(O)c3n2)c1 (stereo unspecified) | 11.7 | inhibition (Leishmania donovani [2]): Active; IC50 [3]: > 250 µM; Kd [4]: 0.0154 µM; Activity (Leishmania donovani [5]): Dose-dependent effect
4 | O=C1CSC(c2ccc3cccc(O)c3n2)N1c1cccc(F)c1 (stereo unspecified) | 8.8 | inhibition (Leishmania donovani [6]): Active; IC50 [3]: 120 µM; Kd [4]: 0.000161 µM; Activity (Leishmania donovani [5]): Dose-dependent effect
5 | O=C1CSC(c2ccc3cccc(O)c3n2)N1c1cccc(Br)c1 (stereo unspecified) | 46.1 | 
6 | COc1cc(N2C(=O)CSC2c2ccc3cccc(O)c3n2)cc(OC)c1OC (stereo unspecified) | 12.9 | 
7 | O=C1CSC(c2ccc3cccc(O)c3n2)N1c1ccc(Oc2ccccc2)cc1 (stereo unspecified) | 43.8 | 
8 | COc1ccc(N2C(=O)CSC2c2ccc3cccc(O)c3n2)cc1OC (stereo unspecified) | 26.4 | 
9 | O=C1CSC(c2ccc3cccc(O)c3n2)N1c1ccccc1 (stereo unspecified) | 79.9 | 
10 | COc1cc(OC)cc(N2C(=O)CSC2c2ccc3cccc(O)c3n2)c1 (stereo unspecified) | 18.4 | 
11 | COc1ccccc1N1C(=O)CSC1c1ccc2cccc(O)c2n1 (stereo unspecified) | 18.4 | 

Now from value to compound, other results behind:

Row | IC50 [1] [µM] | Structure (SMILES) | also measured
12 | 1.1 | O=C1CSC(c2ccc3cccc(O)c3n2)N1c1ccc(Cl)cc1 (stereo unspecified) | inhibition (Leishmania donovani [2]): Active; IC50 [3]: > 200 µM; Kd [4]: 0.015 µM; Activity (Leishmania donovani [5]): Dose-dependent effect
13 | 252 | O=C1CSC(c2ccc3cccc(O)c3n2)N1c1ccc(I)cc1 (stereo unspecified) | 
14 | 36.8 | O=C1CSC(c2ccc3cccc(O)c3n2)N1c1ccc(Br)cc1 (stereo unspecified) | 
15 | 37.4 | CC(C)c1ccc(N2C(=O)CSC2c2ccc3cccc(O)c3n2)cc1 (stereo unspecified) | 
16 | 46.4 | O=C1CSC(c2ccc3cccc(O)c3n2)N1c1cccc(OC(F)(F)F)c1 (stereo unspecified) | 
17 | 45.5 | O=C1CSC(c2ccc3cccc(O)c3n2)N1c1ccc(F)cc1 (stereo unspecified) | 
18 | 62.5 | COc1ccc(N2C(=O)CSC2c2ccc3cccc(O)c3n2)cc1 (stereo unspecified) | 
19 | 1.31 | Cc1ccc(N2C(=O)CSC2c2ccc3cccc(O)c3n2)cc1 (stereo unspecified) | inhibition (Leishmania donovani [2]): Active; IC50 [3]: > 200 µM; Kd [4]: 0.0215 µM; Activity (Leishmania donovani [5]): Dose-dependent effect
20 | 54.1 | O=C1CSC(c2ccc3cccc(O)c3n2)N1c1ccc(C(F)(F)F)cc1 (stereo unspecified) | 
